The record followed here is ChEMBL document CHEMBL1136958, “Design and optimization of renin inhibitors: Orally bioavailable alkyl amines” (Bioorg Med Chem Lett, 2009).

One data set can be described thus: in vivo. Particulars: rat, po.
A short description of data set [1]: Solubility in water. The data set is classed as physicochemical.
For data set [2], the species on record is Macaca fascicularis. As to the kind of experiment: Terminal half life in cynomolgus monkey. Conditions: in vivo, read-out: beta t1/2 (converted).
A short description of data set [3]: Oral bioavailability in dog. Conditions: in vivo. The data set is classed as ADME, organism-based, Canis lupus familiaris.
Data set [4] can be described thus: Terminal half life in dog. The data set is classed as ADME, organism-based, Canis lupus familiaris. Conditions: in vivo, read-out: beta t1/2 (converted).
Data set [5] can be described thus: Cmax in rat at 10 mg/kg, po and 2 mg/kg, iv. The data set is classed as ADME, organism-based. Conditions: in vivo. Summed up:
(§1)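 Rats dosed with the fumarate salt at 10 mg/kg by oral route and 2 mg/kg intravenously. Plasma concentrations measured over time, and PK parameters derived from them.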

The nature of data set [6]: Clearance in rat at 2 mg/kg, iv. The data set is classed as ADME, organism-based. Also noted: dose 2 mg/kg, route intravenous. Particulars: in vivo. In outline: as §1
Data set [7] is described as follows: AUC (infinity) in rat at 10 mg/kg, po and 2 mg/kg, iv. The data set is classed as ADME, organism-based. Particulars: plasma. Summed up:
as §1

A short description of data set [8]: Oral bioavailability in rat at 10 mg/kg. The data set is classed as ADME, organism-based. Particulars: in vivo. Summed up: as §1
In data set [9] the test system is Macaca fascicularis. As to the kind of experiment: Oral bioavailability in cynomolgus monkey. Conditions: in vivo.
Data set [10] can be described thus: Tmax in rat at 10 mg/kg, po and 2 mg/kg, iv. The data set is classed as ADME, organism-based. Particulars: in vivo. Summed up: as §1
Data set [11] deals with Voltage-gated inwardly rectifying potassium channel KCNH2 (Homo sapiens, UniProt Q12809). As to the kind of experiment: Inhibition of human ERG by patch clamp assay. Background: Patch clamp records ionic current or voltage across a cell membrane.
Chain of Voltage-gated inwardly rectifying potassium channel KCNH2 (Q12809 whole entry): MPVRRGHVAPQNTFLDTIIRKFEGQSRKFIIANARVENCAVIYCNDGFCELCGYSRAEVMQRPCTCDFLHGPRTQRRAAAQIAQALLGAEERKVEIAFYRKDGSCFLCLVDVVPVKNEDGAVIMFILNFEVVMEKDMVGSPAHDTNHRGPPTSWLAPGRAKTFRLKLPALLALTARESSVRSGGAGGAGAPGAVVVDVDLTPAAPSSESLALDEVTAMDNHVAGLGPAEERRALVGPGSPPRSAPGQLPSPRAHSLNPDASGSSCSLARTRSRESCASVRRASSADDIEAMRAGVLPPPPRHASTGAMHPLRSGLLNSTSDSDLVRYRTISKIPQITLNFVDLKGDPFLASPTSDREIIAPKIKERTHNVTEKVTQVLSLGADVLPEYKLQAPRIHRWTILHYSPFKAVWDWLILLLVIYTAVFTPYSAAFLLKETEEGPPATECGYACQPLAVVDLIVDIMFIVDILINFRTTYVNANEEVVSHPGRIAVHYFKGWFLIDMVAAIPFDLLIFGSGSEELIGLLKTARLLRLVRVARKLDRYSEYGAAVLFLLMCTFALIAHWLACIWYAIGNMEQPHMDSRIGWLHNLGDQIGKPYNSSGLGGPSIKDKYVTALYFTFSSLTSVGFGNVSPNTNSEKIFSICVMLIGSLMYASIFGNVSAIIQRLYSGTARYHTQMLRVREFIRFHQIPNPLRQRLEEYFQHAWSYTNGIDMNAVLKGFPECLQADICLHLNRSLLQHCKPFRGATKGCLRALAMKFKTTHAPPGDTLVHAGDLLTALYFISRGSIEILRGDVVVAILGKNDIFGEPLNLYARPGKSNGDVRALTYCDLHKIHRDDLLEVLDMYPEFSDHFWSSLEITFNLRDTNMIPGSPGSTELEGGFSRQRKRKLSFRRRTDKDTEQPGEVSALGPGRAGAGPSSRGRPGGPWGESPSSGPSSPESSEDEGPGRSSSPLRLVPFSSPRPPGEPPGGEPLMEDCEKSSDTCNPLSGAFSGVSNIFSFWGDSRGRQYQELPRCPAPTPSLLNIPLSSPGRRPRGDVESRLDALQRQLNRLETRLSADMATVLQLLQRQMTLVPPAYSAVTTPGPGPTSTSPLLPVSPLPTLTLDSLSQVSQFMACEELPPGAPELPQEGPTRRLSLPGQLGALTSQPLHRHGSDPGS

What is called bioavailability is the share of a dose that reaches the circulation, judged against a reference dose that is usually intravenous. Broadly, the solubility is the dissolved amount per volume that the medium holds. In general, Cmax refers to the highest concentration seen after dosing. What is called clearance is the volume of plasma or blood freed of the substance per unit of time. As usually defined, the AUC(0-inf) is total exposure, with the tail of the curve extrapolated. For orientation: Tmax means the time from dosing to the highest level. In general, IC50 refers to the point on the concentration scale where inhibition reaches its midpoint.

Regarding `COCCCOc1cc(C[C@@H](C[C@H](N)[C@@H](O)C[C@H](C(=O)NCC(C)(C)C(N)=O)C(C)C)C(C)C)ccc1OC`, in the data set “in vivo”, the bioavailability is 2.4%.
In the case of `CNC[C@H](CC1CCCCC1)NC(=O)N1CCC[C@@H]([C@@](O)(CCCCOC)c2cccc(Cl)c2)C1.O=C(O)/C=C/C(=O)O`, the solubility in [1] was over 1000 µg/mL. Also, the half-life (in the data set listed under Macaca fascicularis [2]; in data set [4]) was 16 h each time. For the same compound, the bioavailability was 38% in data set [3], 12.9% in data set [8] and 17% in the data set on Macaca fascicularis [9]. This compound returned a Cmax in data set [5] of 73 ng/mL. In [6], the clearance turned out to be 33 mL/min/kg. In data set [7], the AUC(0-inf) worked out at 530 ng·h/mL. Moreover, in data set [10], the Tmax stood at 3.3 h. For the same compound, in [11], the IC50 is over 30 µM.
